High-throughput results as filed in PubChem.
In the library only some 1.8% were active in any assay of this set; here they are far more common.
mABHD4 FP – inhibits mouse alpha/beta hydrolase domain 4; purified mABHD4, FP-Rh probe fluorescence polarization; inhibition, % at 8.92 µM; 370,000 tested, 0.54% active; AID 720543;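 active = inhibition exceeding the mean over every tested compound plus 3 SD, cut at about 30% in these data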;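 also: 0% = plate median of compound wells and 100% = S159A mutant with DMSO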
Target sequence (Q8VD66 whole entry, looked up, the tested form may be a part): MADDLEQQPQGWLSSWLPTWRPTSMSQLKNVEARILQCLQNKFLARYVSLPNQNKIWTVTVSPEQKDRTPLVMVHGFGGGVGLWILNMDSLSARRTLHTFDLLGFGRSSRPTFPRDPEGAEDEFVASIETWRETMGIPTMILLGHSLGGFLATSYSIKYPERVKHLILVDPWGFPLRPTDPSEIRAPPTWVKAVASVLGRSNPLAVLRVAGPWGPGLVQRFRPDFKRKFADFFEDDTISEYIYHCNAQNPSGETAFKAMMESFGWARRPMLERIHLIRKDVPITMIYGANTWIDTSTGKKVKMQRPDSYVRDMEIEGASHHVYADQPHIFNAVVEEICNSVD
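Assay system: mABHD4 protein; medium: HEPES pH 7.0, NaCl, Pluronic buffer; dosing: 8.92 µM, single dose; schedule: 45 min + 60 min at 25 °C; signal: FP readout, ex 525 nm / em 598 nm; read-out: normalized percent inhibition of probe labeling; repeats: single replicate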
Tn7 DDE FP – disrupts Tn7 cyclic peptide binding to fibrin D-Dimer-E complex | 370,000 tested, 0.13% active | FP displacement of FITC-Tn7 peptide from fibrin DD(E); 0% = median of compound wells per plate | inhibition, % at 8.3 µM | P02675;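 active = inhibition above the mean of compounds falling within the control limits plus 3 SD of them, cut at about 14% in these data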;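 also: 0% = plate median of compound wells and 100% = 10 µM Aha-Tn7 peptide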
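Assay system: Human clot-derived fibrin DD(E) complex | Buffer or medium: Tris/NaCl/CaCl2 buffer, pH 7.8 | Repeats: One replicate per compound | Benchmarks: Aha-Tn7 high control | Measure: % inhibition scaled between sample-field median and high-control FP | Schedule: 10 min plus 3 h, room temperature | Signal: Fluorescence polarization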
Tn6 DDE FP – inhibitors of Tn6 peptide binding to human fibrin DD(E); Fibrin DD(E) TRITC-Tn6 fluorescence polarization displacement; inhibition, % at 8.3 µM; P02675; AID 720509; 370,000 tested, 0.21% active;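 active = inhibition above a per-campaign cutoff: mean of compounds within control limits plus 3 SD, cut at about 15% in these data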;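 also: 0% = median of all compound wells on the plate and 100% = blocking peptide control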
SIAE primary – inhibitors of human sialic acid acetylesterase SIAE. Q9HAT2. SIAE FP-Rh probe binding, fluorescence polarization. inhibition, % at 9.66 µM. 370,000 tested, 0.69% active. AID 1053197;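 active = inhibition above a cutoff: mean of compounds within the control limits plus 3 SD of those, cut at about 17% in these data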;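 also: 0% = plate median of compound wells and 100% = probe without SIAE protein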
HTRA1 inh – HTRA1 (human) protease inhibition | recombinant HTRA1, FP-rhodamine activity-based probe, fluorescence polarization | inhibition, % at 5.96 µM | Q92743 | AID 504803 | 340,000 tested, 0.5% active; in the data active = inhibition above about 36%;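 also: 0% = enzyme with DMSO and 100% = wells lacking enzyme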
TCR CD3 inh – blocks the human TCR-CD3 interaction. inhibition, % at 9.4 µM. TAMRA-labeled TCR probe fluorescence, biochemical. 360,000 tested, 0.37% active; in the data active = inhibition above about 19%;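 also: recombinant mutant TCR 2C K166C tagged with TAMRA read by polarization; 0% = receptor in buffer alone and 100% = receptor with positive control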
SIAE inh conf – confirmation of human SIAE inhibitors; shares compounds with SIAE primary; SIAE FP-Rh activity-based probe, fluorescence polarization; inhibition, % at 9.66 µM; 2,300 tested, 13% active; AID 1117263;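 active = mean inhibition of the replicates above the hit cutoff set in the primary screen, cut at about 17% in these data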;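 also: 0% = SIAE with DMSO and probe and 100% = probe without SIAE; inhibitors lower polarization as more probe stays unbound to SIAE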
* hit, by the source's call; / = not tested or not shown; ! = not active in a repeat.

SMILES	mABHD4 FP	Tn7 DDE FP	Tn6 DDE FP	SIAE primary	HTRA1 inh	TCR CD3 inh	SIAE inh conf
COc1ccccc1C(=O)N/C(=C\c1cn(C)c2ccccc12)C(=O)N1CCOCC1	1	9	3	21*	-3	9	-31
CC1=C[C@]2(C[N+](Cc3ccccc3)=C(N)N2)n2c(=O)n(-c3ccccc3)c(=O)n2C1	3	2	5	2	/	/	/
Cc1cc(S(=O)(=O)c2ccc([N+](=O)[O-])cn2)ccc1Br	1	-4	-2	24*	0	-4	7
CC(C)c1ccc(-c2nc(N3CCCCC3)[nH]c(=O)c2C#N)cc1	10	3	-3	3	-4	8	/
O=C(Nc1cccnc1Cl)c1cccs1	-4	-11	2	-2	-3	12	/
Cc1ccc(S(=O)(=O)Cc2ccc(C(=O)NCc3cccs3)o2)cc1	-1	0	2	69*	5	-2	-11
O=C(C1CCN(c2cncnc2)CC1)N1CCCC1	2	7	13	1	/	/	/
Cc1cccc(NC(=O)c2c([N+](=O)[O-])cnn2C)c1	-3	2	-7	-2	2	1	/
CCCCN(C(=O)C(C)N1C(=O)c2ccccc2C1=O)c1c(N)n(CCCC)c(=O)[nH]c1=O (configuration not stated)	0	-2	1	19*	-1	-5	-5
Cc1c[nH]c2cccc(-c3ccc4c(c3)OCO4)c12	-4	-2	-2	8	/	/	/
CCc1nnc(NC(=O)c2ccc(S(=O)(=O)N3CCc4ccccc4C3)cc2)s1	3	4	-1	-1	2	6	/
COc1cc(-n2c(C)nc3cc(C(=O)N4CCCN(C(C)=O)CC4)ccc32)cc(OC)c1OC	-3	8	7	-1	/	/	/
C/C(=N\N=c1/sc2ccccc2n1C)c1ccccn1	-4	4	-4	-2	-2	-2	/
COc1ccc(-n2nc3ccc(N)cc3n2)cc1Cl	-19	3	-7	72*	0	3	0
O=C1NN(c2ccc(Br)cc2)C(=O)/C1=C\c1ccc(O)cc1O	25	-2	1	7	6	-4	/
COc1cc2[nH]c3c(N4CCN(c5ccc(Cl)cc5)CC4)ncnc3c2cc1OC	11	2	-5	30*	2	5	25*
CCOc1ccccc1OCCC(=O)NNC(=O)Cn1nc(C)cc1C	6	-1	5	17*	3	1	4
COc1cccc(N2CCN(c3ncnc4c3[nH]c3ccc(F)cc34)CC2C)c1 (configuration not stated)	0	-2	-11	19*	-18	1	-4
O=C(NNC(=O)c1ccccc1OCc1ccccc1)c1ccccc1F	8	4	10	3	-2	4	/
O=C(NCc1cccs1)c1cccc(Nc2nc3ccc(Br)cc3[nH]2)c1	14	6	5	43*	7	-3	22*
C#CCNC(=O)C[C@H]1C[C@@]2(C(=O)OC)C(=C[C@H](C(C)C)O[C@@H]2C2CC2)N(CCCCCCCC)C1=O	-4	8	3	8	/	/	/
COC(=O)C1=C(C)NC2=C(C(=O)c3ccccc32)C1c1cccc(OC)c1 (configuration not stated)	21	0	-2	4	3	-2	/
COc1ccc(NC(=O)N(C)C[C@@H]2OCc3cnnn3CCCC(=O)N([C@@H](C)CO)C[C@H]2C)c(OC)c1	-1	8	2	9	2	6	/
NC(=O)C1CCN(c2ncc(Br)s2)CC1	27	2	7	21*	/	/	4
O=C(NN=C1CCCC1)c1cc(Br)ccc1O	12	-1	4	5	5	5	/
SMILES	mABHD4 FP	Tn7 DDE FP	Tn6 DDE FP	SIAE primary	HTRA1 inh	TCR CD3 inh	SIAE inh conf
O=C(OCC#CCSc1nnc(-c2cccc3ccccc23)o1)c1ccc(F)cc1F	-6	-2	-4	-2	/	/	/
NC(=S)N/N=C1\CCOc2ccc(Cl)cc21	10	4	4	18*	-2	-6	-2
COc1cccc(C2C3=C(CCCC3=O)Nc3[nH]n(-c4ccccc4)c(=O)c32)c1 (configuration not stated)	-4	4	-2	19*	6	8	1
O=C(Cc1ccc(F)cc1)N1CCN(c2ccc([N+](=O)[O-])cc2)CC1	-2	-5	2	20*	6	4	5
COc1cc(CN(C)C)cc(C=O)c1O	/	/	/	/	4	/	/
O=S1(=O)c2ccc(N3CCSCC3)cc2Oc2ccccc2CN1Cc1cn(Cc2ccc(F)cc2)nn1	-5	3	2	-6	/	/	/
Cn1c(=O)c2cc(NC(=S)NC3CC3)ccc2n1Cc1ccc(F)cc1	5	-2	9	18*	/	-1	0
O=C(C[n+]1cccc2ccccc21)c1ccc(Br)cc1	2	8	4	20*	-2	-4	-4
O=C(CN1CCN(c2ccccc2O)CC1)NC(c1ccccc1)c1ccccc1	-7	-3	-1	18*	-8	-1	4
CCOC(=O)c1sc(Nc2nc3cc4c(cc3s2)OCO4)cc1C	0	0	1	19*	8	-10	7
CCN(CC)CCC(c1ccc2c(c1)OCO2)c1c(OC)cc(OC)c2ccc(=O)oc12 (configuration not stated)	1	6	-3	2	4	3	/
CC(NC(=O)CCn1c(=S)[nH]c2ccsc2c1=O)c1ccccc1 (configuration not stated)	3	11	-1	19*	1	-5	1
O=c1[nH][nH]c(=O)c2cc([N+](=O)[O-])ccc12	8	-8	7	18*!	6	0	5
Nc1ccc2nc(-c3ccc(Cl)cc3)[nH]c2c1	15	4	-8	54*	33	-1	4
